The source of these data is ChEMBL document CHEMBL4411293, “Development of alkyl glycerone phosphate synthase inhibitors: Structure-activity relationship and effects on ether lipids and epithelial-mesenchymal transition in cancer cells” (Eur J Med Chem, 2019).

The source made the active and inactive calls. No cut-off for these calls is given here.

The target in data set [1] is Alkyldihydroxyacetonephosphate synthase, peroxisomal (Homo sapiens) (UniProt O00116). The data set can be described thus: Binding affinity to AGPS (unknown origin) assessed as change in melting temperature at 180 uM by ThermoFAD assay. An outline of the steps: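 ThermoFAD: 5 µM Cavia porcellus AGPS with 180 µM compound in 50 mM HEPES pH 7.5, 50 mM NaCl, 5% glycerol; heated 25–70 °C, FAD fluorescence read every 0.2 °C (excitation 485 nm) to give unfolding temperature shift; triplicate, SD within ±0.5 °C.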
Chain of Alkyldihydroxyacetonephosphate synthase, peroxisomal (Homo sapiens) (O00116 whole entry): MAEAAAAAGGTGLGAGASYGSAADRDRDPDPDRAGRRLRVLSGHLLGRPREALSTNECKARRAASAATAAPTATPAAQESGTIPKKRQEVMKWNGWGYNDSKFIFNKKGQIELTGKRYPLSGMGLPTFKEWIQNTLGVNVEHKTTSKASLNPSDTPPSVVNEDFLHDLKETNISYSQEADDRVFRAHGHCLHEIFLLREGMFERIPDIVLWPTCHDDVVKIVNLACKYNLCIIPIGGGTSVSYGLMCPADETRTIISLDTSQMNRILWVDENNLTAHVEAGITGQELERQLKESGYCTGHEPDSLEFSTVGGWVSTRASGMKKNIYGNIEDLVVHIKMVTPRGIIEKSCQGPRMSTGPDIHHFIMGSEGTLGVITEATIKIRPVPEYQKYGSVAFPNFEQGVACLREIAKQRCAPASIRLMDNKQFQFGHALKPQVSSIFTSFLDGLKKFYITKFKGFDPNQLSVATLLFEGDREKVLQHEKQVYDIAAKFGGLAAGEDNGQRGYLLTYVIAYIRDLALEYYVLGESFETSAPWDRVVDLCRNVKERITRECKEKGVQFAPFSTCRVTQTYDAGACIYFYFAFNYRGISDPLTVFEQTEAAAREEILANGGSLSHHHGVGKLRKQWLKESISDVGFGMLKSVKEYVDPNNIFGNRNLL

The subject of data set [2] is PC-3. The data set can be described thus: Modulation of epithelial-mesenchymal transition in human PC3 cells assessed as down regulation of MMP2 mRNA expression at 50 to 100 uM after 24 hrs by qRT-PCR analysis. The data set is classed as functional, cell-based. An outline of the steps:
(§1)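 PC-3 and MDA-MB-231 cells in DMEM/10% FBS treated 24 h at 50 and 100 µM, DMSO vehicle as control; E-cadherin, Snail and MMP2 transcripts quantified by RT-PCR; mean of at least four independent experiments.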

Data set [3] deals with MDA-MB-231. The data set can be described thus: Modulation of epithelial-mesenchymal transition in human MDA-MB-231 cells assessed as down regulation of MMP2 mRNA expression at 50 to 100 uM after 24 hrs by qRT-PCR analysis. The data set is classed as functional, cell-based. An outline of the steps:
as §1
On the technique in general: In qPCR the cycle at which signal appears reflects the starting amount.

Data set [4] relates to MDA-MB-231. The data set can be described thus: Modulation of epithelial-mesenchymal transition in human MDA-MB-231 cells assessed as upregulation of E-cadherin mRNA expression at 50 to 100 uM after 24 hrs by qRT-PCR analysis. The data set is classed as functional, cell-based. An outline of the steps: as §1
The subject of data set [5] is PC-3. The data set can be described thus: Modulation of epithelial-mesenchymal transition in human PC3 cells assessed as down regulation of snail mRNA expression at 50 to 100 uM after 24 hrs by qRT-PCR analysis. It counts as functional, cell-based. An outline of the steps:
as §1

For data set [6], the target named is Alkyldihydroxyacetonephosphate synthase, peroxisomal (Homo sapiens) (UniProt O00116). The data set can be described thus: Inhibition of AGPS (unknown origin) using palmitoyl-DHAP as substrate in presence of [1-14C]hexadecanol by radioactivity based enzymatic assay.
The subject of data set [7] is MDA-MB-231. The data set can be described thus: Modulation of epithelial-mesenchymal transition in human MDA-MB-231 cells assessed as down regulation of snail mRNA expression at 50 to 100 uM after 24 hrs by qRT-PCR analysis. The data set is classed as functional, cell-based. The gist of the method: as §1
Data set [8] deals with PC-3. The data set can be described thus: Modulation of epithelial-mesenchymal transition in human PC3 cells assessed as upregulation of E-cadherin mRNA expression at 50 to 100 uM after 24 hrs by qRT-PCR analysis. The data set is classed as functional, cell-based. The gist of the method:
as §1

The nature of data set [9]: Cytotoxicity against human 231MFP cells assessed as cell survival at 500 uM after 48 hrs by MTS assay relative to control. The data set is classed as cell-based. Conditions: read-out: Activity. The gist of the method:
(§2)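 231MFP cells preincubated with compound (500 µM) or DMSO, then seeded into serum-free survival assay; survival read after 24 and 48 h relative to matched DMSO controls.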

Data set [10] can be described thus: Cytotoxicity against human MeT-5A cells at 250 uM after 24 hrs by MTS assay. The data set is classed as cell-based. An outline of the steps:
(§3)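 Cells seeded at 20x10^3 per well; compound added 24 h later at 50, 100 or 250 µM; after further 24 h MTS reagent added and absorbance read at 490 nm; PC-3 and MDA-MB-231 in DMEM, MeT5A in M199, each with 10% FBS, 37 °C, 5% CO2; three independent experiments, 8 measurements total, mean ± SEM.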
On the technique in general: Tetrazolium assays rely on reduction of a dye to a coloured formazan, in cell work by metabolically active cells.

Data set [11] in a line: Cytotoxicity against human MeT-5A cells at 100 uM after 24 hrs by MTS assay. The data set is classed as cell-based. An outline of the steps: as §3
Data set [12] is described as follows: Antimigratory activity in human 231MFP cells at 500 uM after 6 hrs by transwell assay relative to control. It counts as functional. An outline of the steps:
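Transwell chambers coated with collagen; 231MFP cells preincubated with compound or DMSO vehicle before seeding into serum-free migration assay; migration rate read after 6 h versus vehicle control; mean ± SD, n = 3–4 per group.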

Data set [13] can be described thus: Cytotoxicity against human 231MFP cells assessed as cell survival at 500 uM after 24 hrs by MTS assay relative to control. The data set is classed as cell-based. To be noted: read-out: Activity. An outline of the steps: as §2
The nature of data set [14]: Down regulation of phospholipids in human 231MFP cells at 500 uM after 24 hrs by LC-MS/MS analysis relative to control. The data set is classed as functional. An outline of the steps:
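231MFP cells kept serum-free 24 h, then treated 24 h at 500 µM versus DMSO; lipids extracted in chloroform/methanol/PBS (2:1:1) with C12:0 dodecylglycerol and pentadecanoic acid internal standards; reverse-phase C5 LC, ESI triple-quadrupole MS/MS with SRM quantitation; mean ± SD.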

The nature of data set [15]: Antimigratory activity in human 231MFP cells at 500 uM after 8 hrs by transwell assay relative to control. The data set is classed as functional.
A short description of data set [16]: Reduction in cell migration rate in human 231MFP cells. It counts as functional. Also noted: scale not given: the % may be the effect or the level left.
The nature of data set [17]: Reduction in cell survival in human 231MFP cells. The data set is classed as functional.
Data set [18] relates to MDA-MB-231. The data set can be described thus: Antiproliferative activity against human MDA-MB-231 cells at 100 uM after 24 hrs by MTS assay. It counts as functional, cell-based. The gist of the method: as §3
In data set [19] the test system is MDA-MB-231. The data set can be described thus: Modulation of epithelial-mesenchymal transition in human MDA-MB-231 cells transfected with AGPS-siRNA assessed as upregulation of E-cadherin mRNA expression at 100 uM after 24 hrs by qRT-PCR analysis. It counts as functional, cell-based. The gist of the method:
(§4)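 MDA-MB-231 cells transfected with AGPS siRNAs (100 pmol total, RNAiMAX) or scramble; 24 h later given compound at 100 µM final or DMSO without detaching, harvested 24 h after that; AGPS, E-cadherin, Snail and MMP2 transcripts by RT-PCR; mean of five independent experiments.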

In data set [20] the test system is MDA-MB-231. The data set can be described thus: Modulation of epithelial-mesenchymal transition in human MDA-MB-231 cells transfected with AGPS-siRNA assessed as down regulation of MMP2 mRNA expression at 100 uM after 24 hrs by qRT-PCR analysis. It counts as functional, cell-based. The gist of the method: as §4
Data set [21] deals with MDA-MB-231. The data set can be described thus: Modulation of epithelial-mesenchymal transition in human MDA-MB-231 cells transfected with AGPS-siRNA assessed as down regulation of snail mRNA expression at 100 uM after 24 hrs by qRT-PCR analysis. The data set is classed as functional, cell-based. The gist of the method:
as §4

Data set [22] has as its system MDA-MB-231. The data set can be described thus: Antiproliferative activity against human MDA-MB-231 cells at 250 uM after 24 hrs by MTS assay. It counts as functional, cell-based. The gist of the method: as §3
Data set [23] deals with PC-3. The data set can be described thus: Antiproliferative activity against human PC3 cells at 250 uM after 24 hrs by MTS assay. The data set is classed as functional, cell-based. The gist of the method: as §3
Data set [24] relates to PC-3. The data set can be described thus: Antiproliferative activity against human PC3 cells at 100 uM after 24 hrs by MTS assay. It counts as functional, cell-based. The gist of the method: as §3

Turning to `C/C(=C\c1ccccc1F)C(=O)NCc1ccc2[nH]c(=O)[nH]c2c1`, in data set [1], the ΔTm (commonly the shift of the melting midpoint relative to a reference) was determined as 2 °C.
Same read-out and setting: the value for `CC(CC(=O)NCc1ccc2[nH]c(=O)[nH]c2c1)c1ccccc1Cl` (stereo unspecified) was 3.5 °C.
Consider `CC(CC(=O)NCc1ccc2[nH]cnc2c1)c1c(F)cccc1F` (stereo unspecified), for which the outcome in the data set with PC-3 [2], in the data set on MDA-MB-231 [3], in the data set with MDA-MB-231 [4], with PC-3 [5], with MDA-MB-231 [7] and in the data set on PC-3 [8] was inactive. In addition, the ΔTm in data set [1] worked out at 0 °C. Besides, the inhibition result in data set [6] is “inactive”.
For the molecule `CC(CC(=O)NCc1ccc2[nH]c(=O)[nH]c2c1)c1ccc(F)cc1F` (stereo unspecified), the ΔTm in data set [1] was found to be 3.5 °C.
Consider `CC(CC(=O)NCc1ccc2[nH]c(=O)[nH]c2c1)c1ccccc1Br` (stereo unspecified), for which, in data set [1], the ΔTm was 3.5 °C.
On the same count and under the same terms, the value for `C[C@H](CC(=O)NCc1ccc2[nH]c(=O)[nH]c2c1)c1c(F)cccc1F` was 3 °C; that for `O=C(/C=C/c1ccccc1F)NCc1ccc2[nH]c(=O)[nH]c2c1` was 0 °C.
Turning to `CC(CC(=O)NCc1ccc2[nH]c(=O)[nH]c2c1)c1c(F)cccc1F` (stereo in doubt; 2i) [listing 1 of 2 here], the viability at 48 h, 500 µM in data set [9] was determined as 57%. The Activity entry in data set [10] was “Non-Toxic”; in data set [11], “Non-Toxic”; in [12] it was 78%; in [14] it was 50 - 70%. The viability at 24 h, 500 µM in [13] turned out to be 44%.
For the molecule `CC(CC(=O)NCc1ccc2[nH]c(=O)[nH]c2c1)c1ccccc1F` (stereo unspecified), the outcome with PC-3 [2], with MDA-MB-231 [3], with MDA-MB-231 [4], in the data set with PC-3 [5], in the data set with MDA-MB-231 [7] and in the data set on PC-3 [8] was Active. Also, the figures for the Activity in [15], in data set [16] and in [17] were 48%, 48% and 50%, respectively. Further, the ΔTm in data set [1] was determined as 3.5 °C.
Regarding `C/C(=C\C(=O)NCc1ccc2[nH]c(=O)[nH]c2c1)c1ccccc1F`, the ΔTm in [1] was found to be 0 °C.
Still for that read-out and setting: for `CCC(CC(=O)NCc1ccc2[nH]c(=O)[nH]c2c1)c1ccccc1F` (stereo unspecified) the value was 1 °C.
The same measure, in the same setting: the value for `CC(CC(=O)NCc1ccc2[nH]c(=O)[nH]c2c1)c1ccc(F)cc1` (stereo unspecified) was 4 °C.
In the case of `CC(CC(=O)Nc1ccc2[nH]c(=O)[nH]c2c1)c1c(F)cccc1F` (stereo unspecified), the ΔTm in data set [1] worked out at 0 °C.
The same measure, in the same setting: the value for `COc1ccccc1C(C)CC(=O)NCc1ccc2[nH]c(=O)[nH]c2c1` (stereo unspecified) was 0 °C; that for `CC(Cc1ccccc1F)C(=O)NCc1ccc2[nH]c(=O)[nH]c2c1` (stereo unspecified) was 3 °C.
Same read-out and setting: for `CC(CC(=O)NCc1ccc2[nH]c(=O)[nH]c2c1)c1c(F)cccc1F` (single isomer, unassigned; (+)) the value was 6 °C.
Turning to `CC(C(=O)NCc1ccc2[nH]c(=O)[nH]c2c1)c1c(F)cccc1F` (stereo unspecified), the thermal shift (ΔTm) in data set [1] is 1 °C. Besides, the inhibition entry in data set [6] was “inactive”.
Take `O=C(CC(c1ccccc1)c1ccccc1F)NCc1ccc2[nH]c(=O)[nH]c2c1` (stereo unspecified): in data set [1], the ΔTm is 0 °C. The inhibition entry in data set [6] is “inactive”.
Regarding `O=C(CCc1ccccc1F)NCc1ccc2[nH]c(=O)[nH]c2c1`, the ΔTm in data set [1] is 0 °C.
As for `CC(CC(=O)NCc1ccc2[nH]c(=O)[nH]c2c1)c1ccccc1` (stereo unspecified), in data set [1], the ΔTm was determined as 1.5 °C.
Regarding `CC(CC(=O)NCc1ccc2ncc(=O)[nH]c2c1)c1c(F)cccc1F` (stereo unspecified), the thermal shift (ΔTm) in [1] is 0 °C.
Consider `CC(CC(=O)NCc1ccc2[nH]c(=O)[nH]c2c1)c1c(F)cccc1F` (stereo in doubt; 2i) [listing 2 of 2 here], for which the result in the data set with MDA-MB-231 [18] and in the data set with PC-3 [24] was inactive. Besides, the outcome in the data set on PC-3 [2], in the data set on MDA-MB-231 [3], in the data set on MDA-MB-231 [4], in the data set on MDA-MB-231 [19], in the data set on MDA-MB-231 [20] and in the data set with PC-3 [5] was Active. The result in the data set on MDA-MB-231 [21], in the data set on MDA-MB-231 [22], with PC-3 [23], in the data set on MDA-MB-231 [7] and with PC-3 [8] was Active. In addition, the shift in melting temperature (ΔTm) in data set [1] was 5 °C. Moreover, the inhibition result in data set [6] is “Active”.
`CC(CC(=O)NCc1ccc2[nH]c(=O)[nH]c2c1)c1cccc(F)c1` (stereo unspecified): the thermal shift (ΔTm) in [1] was 3 °C.
As for `Cc1ccccc1C(C)CC(=O)NCc1ccc2[nH]c(=O)[nH]c2c1` (stereo unspecified), the ΔTm in [1] turned out to be 3 °C.
